Test results: ChEMBL document CHEMBL3091366, “New 5-Aryl-1H-imidazoles display in vitro antitumor activity against apoptosis-resistant cancer models, including melanomas, through mitochondrial targeting” (J Med Chem, 2013)
pIC50: −log10 of the molar value. Activity calls are given as the source filed them. The calls are words filed in the database; no cut-off is given here.

Experiments:
[1] = tested on: SK-MEL-28; experiment: Cytotoxicity against human SK-MEL-28 cells assessed as residual growth at 10 uM; assay type: functional
[2] = tested on: MCF7; experiment: Cytotoxicity against human MCF7 cells assessed as residual growth at 10 uM; assay type: functional
[3] = tested on: 786-0; experiment: Cytotoxicity against human 786-0 cells assessed as residual growth at 10 uM; assay type: functional
[4] = tested on: SW-620; experiment: Cytotoxicity against human SW620 cells assessed as residual growth at 10 uM; assay type: functional
[5] = tested on: NCI-H522; experiment: Cytotoxicity against human NCI-H522 cells assessed as residual growth at 10 uM; assay type: functional
[6] = tested on: NCI-H226; experiment: Cytotoxicity against human NCI-H226 cells assessed as residual growth at 10 uM; assay type: functional
[7] = tested on: SF-295; experiment: Cytotoxicity against human SF295 cells assessed as residual growth at 10 uM; assay type: functional
[8] = tested on: A549; experiment: Cytotoxicity against human A549 cells assessed as residual growth at 10 uM; assay type: functional
[9] = tested on: CCRF-CEM; experiment: Cytotoxicity against human CCRF-CEM cells assessed as residual growth at 10 uM; assay type: functional
[10] = Cytotoxicity against human NCI-ADR-RES cells assessed as residual growth at 10 uM; assay type: functional
[11] = Cytotoxicity against human OVCAR4 cells assessed as residual growth at 10 uM; assay type: functional, OVCAR-4
[12] = tested on: LOX IMVI; experiment: Cytotoxicity against human LOXIMVI cells assessed as residual growth at 10 uM; assay type: functional
[13] = tested on: SK-MEL-28; experiment: Induction of ROS production in human SK-MEL-28 cells at 5 uM by DCFH-DA staining-based flow cytometry; assay type: functional, cell-based; settings: TDE = time-dependent effect
Outline: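 SKMEL-28 cells exposed to 5 µM over a time course, washed twice, stained 1 h at 37 °C with 20 µM DCFH-DA in phenol red-free RPMI, washed twice, trypsinized; ROS-driven probe oxidation read as fluorescence by flow cytometry. Run once in quadruplicate; mean ± SEM.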

[14] = tested on: SK-MEL-28; experiment: Effect on oxygen consumption in human SK-MEL-28 cells at 10 uM after 72 hrs by oxygraphic analysis; assay type: functional, cell-based
Outline: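 SKMEL-28 cells pre-incubated 72 h with 10^-5 M compound or untreated; five million cells per chamber in phenol red-free DMEM (glucose 1 g/L, pyruvate 110 mg/L). ROUTINE respiration recorded by high-resolution respirometry (Clark electrode), 37 °C, continuous stirring from chamber closure; O2 consumption slopes taken as routine respiration.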

[15] = tested on: NCI-H23; experiment: Cytotoxicity against human NCI-H23 cells assessed as residual growth at 10 uM; assay type: functional
[16] = Cytotoxicity against human EKVX cells assessed as residual growth at 10 uM; assay type: functional
[17] = tested on: HCC 2998; experiment: Cytotoxicity against human HCC2998 cells assessed as residual growth at 10 uM; assay type: functional
[18] = tested on: SN12C; experiment: Cytotoxicity against human SN12C cells assessed as residual growth at 10 uM; assay type: functional
[19] = tested on: TK-10; experiment: Cytotoxicity against human TK10 cells assessed as residual growth at 10 uM; assay type: functional
[20] = tested on: T47D; experiment: Cytotoxicity against human T47D cells assessed as residual growth at 10 uM; assay type: functional
[21] = tested on: Malme-3M; experiment: Cytotoxicity against human MALME-3M cells assessed as residual growth at 10 uM; assay type: functional
[22] = tested on: SK-MEL-28; experiment: Cytostatic activity against apoptotic-resistant human SK-MEL-28 cells assessed as growth inhibition at 5 uM after 48 to 72 hrs by quantitative videomicroscopy; assay type: functional; settings: read-out: GI
Outline: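 SK-MEL-28 cells exposed to 5 µM for 24, 48 and 72 h. Cell cycle was read by flow cytometry with propidium iodide plus TUNEL double staining (APO-Direct kit), in quadruplicate. Videomicroscopy photographed each field every 4 min over 72 h. Global growth is cells at a time point divided by cells at time 0; the treated/control ratio gives GGR. Cell death was judged from morphology. Run twice, in triplicate and in quadruplicate.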

[23] = tested on: M14; experiment: Cytotoxicity against human M14 cells assessed as residual growth at 10 uM; assay type: functional
[24] = tested on: U-251; experiment: Cytotoxicity against human U251 cells assessed as residual growth at 10 uM; assay type: functional
[25] = tested on: SF-268; experiment: Cytotoxicity against human SF268 cells assessed as residual growth at 10 uM; assay type: functional
[26] = tested on: A549; experiment: Cytotoxicity against apoptotic-resistant human A549 cells assessed as growth inhibition after 72 hrs by MTT-based colorimetric assay; assay type: functional, cell-based; settings: Homo sapiens, A549, 72 h
Outline: (§1)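 MTT colorimetric assay, 72 h exposure to the fumarate salt. Read-out is reduction of MTT to formazan by living cells. IC50 is the concentration that reduces the whole cell population by 50%. Six replicates per condition. Where compounds were not tested on every line, apoptosis-sensitive lines were PC3, MCF-7, LoVo and B16F10, and apoptosis-resistant lines were U373, T98G, A549 and SK-MEL-28.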

[27] = tested on: SK-MEL-28; experiment: Cytotoxicity against apoptotic-resistant human SK-MEL-28 cells assessed as growth inhibition after 72 hrs by MTT-based colorimetric assay; assay type: functional, cell-based; settings: Homo sapiens, SK-MEL-28, 72 h; outline: as §1
[28] = tested on: RXF 393; experiment: Cytotoxicity against human RXF393 cells assessed as residual growth at 10 uM; assay type: functional
[29] = tested on: MDA-MB-231; experiment: Cytotoxicity against human MDA-MB-231 cells assessed as residual growth at 10 uM; assay type: functional
[30] = tested on: B16-F10; experiment: Cytotoxicity against apoptotic-sensitive mouse B16F10 cells assessed as growth inhibition after 72 hrs by MTT-based colorimetric assay; assay type: functional, cell-based; settings: B16-F10, 72 h; outline: as §1
[31] = tested on: HCT-15; experiment: Cytotoxicity against human HCT15 cells assessed as residual growth at 10 uM; assay type: functional
[32] = tested on: KM12; experiment: Cytotoxicity against human KM12 cells assessed as residual growth at 10 uM; assay type: functional
[33] = tested on: IGROV-1; experiment: Cytotoxicity against human IGROV1 cells assessed as residual growth at 10 uM; assay type: functional
[34] = Cytotoxicity against human Hs578T cells assessed as residual growth at 10 uM; assay type: functional, Hs-578T
[35] = tested on: SK-MEL-28; experiment: Induction of apoptosis in apoptotic-resistant human SK-MEL-28 cells at 5 uM after 24 to 72 hrs by TUNEL staining-based flow cytometry; assay type: functional, cell-based
Outline: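 SKMEL-28 cells treated with 5 µM for 24, 48 and 72 h; apoptosis by TUNEL plus propidium iodide staining (APO-Direct kit) read by flow cytometry. Kit negative/positive controls, plus PC-3 cells untreated or given 1 µM narciclasine 72 h as internal controls. Quadruplicate (kit controls singlet); mean ± SEM.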

[36] = tested on: SR; experiment: Cytotoxicity against human SR cells assessed as residual growth at 10 uM; assay type: functional
[37] = tested on: BT-549; experiment: Cytotoxicity against human BT549 cells assessed as residual growth at 10 uM; assay type: functional

## C=CCCCCOc1ccccc1-c1cnc(OCCCCC=C)n1C
[1]
  Activity: 73.36%
[2]
  Activity: 42.18%
[3]
  Activity: 106.84%
[4]
  Activity: 30.82%
[5]
  Activity: 12.63%
[6]
  Activity: 92.21%
[7]
  Activity: 70.07%
[8]
  Activity: 50.25%
[9]
  Activity: 80.85%
[10]
  Activity: 30.38%
[11]
  Activity: 97.91%
[12]
  Activity: 69.06%
[13]
  Activity: tde
[14]
  Activity: Active
[15]
  Activity: 76.02%
[16]
  Activity: 85.23%
[17]
  Activity: 61.08%
[18]
  Activity: 91.09%
[19]
  Activity: 74.98%
[20]
  Activity: 61.88%
[21]
  Activity: 62.83%
[22]
  inhibition of growth at 5 µM: 50%
[23]
  Activity: 72.63%
[24]
  Activity: 68.59%
[25]
  Activity: 79.65%
[26]
  pIC50: 5.15
[27]
  pIC50: 5.30
[28]
  Activity: 90.54%
[29]
  Activity: 66.46%
[30]
  pIC50: 5.15
[31]
  Activity: 52.21%
[32]
  Activity: 38.37%
[33]
  Activity: 62.95%
[34]
  Activity: 66.38%
[35]
  Activity: inactive
[36]
  Activity: 30.69%
[37]
  Activity: 96.77%
